Measured values as given in ChEMBL document CHEMBL1122273, “5-sulfamoylorthanilic acids, a sulfonamide series with salidiuretic activity” (J Med Chem, 1983).

What was measured:
Canis familiaris [1] = assay: Saluretic activity in the dog measured as concentration of K+ in urinary excretion (2 animals/dose) at (dose 0.025 mg/Kg, perorally); format: functional, Canis lupus familiaris, Urine
Outline: (§1)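 Male beagles trained to the procedures, food withdrawn 24 h before, tap water ad libitum. Bladder emptied by catheter, then 20 mL/kg tap water by stomach tube, plus 4 mL/kg orally at each hourly catheterization up to 8 h. The first 2 h of urine served as control. Compound given orally after the second catheterization. Urine from 1–6 h post-dose pooled; Na⁺ and K⁺ by flame photometry, Cl⁻ argentometrically, in mequiv/kg.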

Canis familiaris [2] = assay: Saluretic activity in the dog measured as concentration of Na+ in urinary excretion (2 animals/dose) at (dose 0.4 mg/Kg, perorally); format: functional, Canis lupus familiaris, Urine
Outline: (§2)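 Male beagles trained to rest on a table and to accept stomach tube and catheter. Food withdrawn 24 h before, tap water ad libitum. Bladder emptied by catheter, then 20 mL/kg tap water by stomach tube. Catheterized hourly up to 8 h with 4 mL/kg water orally each time; first 2 h urine served as control. Oral dosing after second catheterization. Pooled 1–6 h urine; Na⁺/K⁺ by flame photometry, Cl⁻ argentometrically.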

Canis familiaris [3] = assay: Saluretic activity in the dog measured as concentration of Cl - in urinary excretion (2 animals/dose) at (dose 0.025 mg/Kg, perorally); format: functional, Canis lupus familiaris, Urine; outline: as §1
Canis familiaris [4] = assay: sodium excretion collected at 1-24 hr time after oral administration in dog (four animals per dose) dosed at 0.39 mg/kg.; format: functional, Canis lupus familiaris
Outline: (§3)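 Trained male beagles, four per dose, fasted 24 h with tap water ad libitum. After bladder emptying, given 20 mL/kg tap water by stomach tube, then 4 mL/kg at each hourly catheterization; 2 h control collection, then oral dosing. Urine volume and Na⁺ (flame photometry) reported for 1–6, 7–24 and 1–24 h post-dose periods.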

Canis familiaris [5] = assay: sodium excretion collected at 1-24 hr time after oral administration in dog (four animals per dose) dosed at 3.12 mg/kg.; format: functional, Canis lupus familiaris; outline: as §3
Canis familiaris [6] = assay: sodium excretion collected at 1-6 h time after oral administration in dog (four animals per dose) dosed at 0.05 mg/kg.; format: functional, Canis lupus familiaris; outline: as §3
Canis familiaris [7] = assay: sodium excretion collected at 1-6 hr time after oral administration in dog (four animals per dose) dosed at 0.39 mg/kg.; format: functional, Canis lupus familiaris; outline: as §3
Canis familiaris [8] = assay: urinary excretion collected at 1-6 hr time after oral administration in dog (four animals per dose) dosed at 3.12 mg/kg.; format: functional, Canis lupus familiaris, Urine
Canis familiaris [9] = assay: urinary excretion collected at 7-24 hr time after oral administration in dog (four animals per dose) dosed at 0.05 mg/kg.; format: functional, Canis lupus familiaris, Urine
Canis familiaris [10] = assay: urinary excretion collected at 7-24 hr time after oral administration in dog (four animals per dose) dosed at 3.12 mg/kg.; format: functional, Canis lupus familiaris, Urine
Canis familiaris [11] = assay: sodium excretion collected at 7-24h time after oral administration in dog (four animals per dose) dosed at 0.05 mg/kg.; format: functional, Canis lupus familiaris
Outline: (§4)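 Trained male beagles, four per dose, fasted 24 h with tap water ad libitum. The bladder was emptied by catheter, then 20 mL/kg tap water was given by stomach tube. Dogs were catheterized hourly with 4 mL/kg water orally each time, and the first 2 h served as control. Compound was given orally after the second catheterization. Urine volume and flame-photometric Na⁺ were measured over 1-6, 7-24 and 1-24 h.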

Canis familiaris [12] = assay: Urinary excretion collected at 1-6 hr time after oral administration in dog (four animals per dose) dosed at 0.39 mg/kg.; format: functional, Canis lupus familiaris, Urine; outline: as §3
Canis familiaris [13] = assay: urinary excretion collected at 1-24 hr time after oral administration in dog (four animals per dose) dosed at 0.05 mg/kg.; format: functional, Canis lupus familiaris, Urine; outline: as §4
Canis familiaris [14] = assay: urinary excretion collected at 1-24 hr time after oral administration in dog (four animals per dose) dosed at 3.12 mg/kg.; format: functional, Canis lupus familiaris, Urine; outline: as §4
Canis familiaris [15] = assay: urinary excretion collected at 1-6 hr time after oral administration in dog (four animals per dose) dosed at 0.05 mg/kg.; format: functional, Canis lupus familiaris, Urine; outline: as §4
[16] = It is the ratio, measured as saluretic activity in the dog as concentration of Cl- in urinary excretion (dose 0.4 mg/Kg, po) to that of (Na+)+(K+); format: functional, Urine
Outline: (§5)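 Trained male beagles, fasted 24 h with tap water ad libitum. Bladder emptied by catheter, then 20 mL/kg tap water by stomach tube, with 4 mL/kg water at each hourly catheterization up to 8 h. The first 2 h of urine served as control. Oral dosing came after the second catheterization, and 1–6 h urine was pooled. Na⁺ and K⁺ were measured by flame photometry, Cl⁻ argentometrically, in mequiv/kg.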

Canis familiaris [17] = assay: Saluretic activity in the dog measured as concentration of Na+ in urinary excretion (2 animals/dose) at (dose 12.5 mg/Kg, perorally); format: functional, Canis lupus familiaris, Urine; outline: as §2
Canis familiaris [18] = assay: Saluretic activity in the dog measured as concentration of Na+ in urinary excretion (2 animals/dose) at a dose of 0.1 mg/Kg, perorally; format: functional, Canis lupus familiaris, Urine; outline: as §2
Canis familiaris [19] = assay: Urinary excretion collected at 1-24 hr time after oral administration in dog (four animals per dose) at dose 0.39 mg/kg.; format: functional, Canis lupus familiaris, Urine; outline: as §3
Canis familiaris [20] = assay: Urinary excretion collected at 1-24 hr time after oral administration in dog (four animals per dose) at dose 1.56 mg/kg.; format: functional, Canis lupus familiaris, Urine; outline: as §3
Canis familiaris [21] = assay: Urinary excretion collected at 1-24 hr time after oral administration in dog (four animals per dose) at dose 6.25 mg/kg.; format: functional, Canis lupus familiaris, Urine; outline: as §3
Canis familiaris [22] = assay: Urinary excretion collected at 1-6 hr time after oral administration in dog (four animals per dose) at dose 0.39 mg/kg.; format: functional, Canis lupus familiaris, Urine; outline: as §3
Canis familiaris [23] = assay: sodium excretion collected at 1-24 hr time after oral administration in dog (four animals per dose) at dose 0.39 mg/kg.; format: functional, Canis lupus familiaris; outline: as §3
Canis familiaris [24] = assay: sodium excretion collected at 1-24 hr time after oral administration in dog (four animals per dose) at dose 1.56 mg/kg.; format: functional, Canis lupus familiaris; outline: as §3
Canis familiaris [25] = assay: sodium excretion collected at 1-6 hr time after oral administration in dog (four animals per dose) at dose 1.56 mg/kg.; format: functional, Canis lupus familiaris; outline: as §3
Canis familiaris [26] = assay: sodium excretion collected at 7-24 hr time after oral administration in dog (four animals per dose) at dose 0.39 mg/kg.; format: functional, Canis lupus familiaris; outline: as §3
Canis familiaris [27] = assay: sodium excretion collected at 7-24 hr time after oral administration in dog (four animals per dose) at dose 1.56 mg/kg.; format: functional, Canis lupus familiaris; outline: as §3
Canis familiaris [28] = assay: Urinary excretion collected at 7-24 hr time after oral administration in dog (four animals per dose) at dose 0.39 mg/kg.; format: functional, Canis lupus familiaris, Urine; outline: as §3
Canis familiaris [29] = assay: Urinary excretion collected at 7-24 hr time after oral administration in dog (four animals per dose) at dose 1.56 mg/kg.; format: functional, Canis lupus familiaris, Urine; outline: as §3
[30] = It is the ratio, measured as saluretic activity in the dog as concentration of Na+ in urinary excretion (dose 12.5 mg/kg, p.o.) to that of K; format: functional, Urine; details: route oral; outline: as §5
[31] = It is the ratio, measured as saluretic activity in the dog as concentration of Cl- in urinary excretion (dose 12.5 mg/kg, p.o.) to that of (Na+)+(K+); format: functional, Urine; details: route oral; outline: as §5
Rattus norvegicus [32] = organism: Rattus norvegicus; assay: Effect on Urine flow in rats in comparison to furosemide activity
Rattus norvegicus [33] = organism: Rattus norvegicus; assay: Effect on (GFR) glomerular filtration rate in rats in comparison to furosemide activity

CN(c1ccccc1)c1cc(NCc2ccco2)c(S(=O)(=O)[O-])cc1S(N)(=O)=O.[Na+]
Saluretic activity (Canis familiaris [1]): 0.2 m equiv 6hr-1 kg-1
Saluretic activity (Canis familiaris [2]): 5.26 m equiv 6hr-1 kg-1
Saldiuretic activity (Canis familiaris [3]): 0.75 mequiv kg-1 6hr-1
Na+ excretion (Canis familiaris [4]): 5.81 mequiv kg-1
Na+ excretion (Canis familiaris [5]): 6.48 mequiv kg-1
Na+ excretion (Canis familiaris [6]): 1.29 mequiv kg-1
Na+ excretion (Canis familiaris [7]): 5.26 mequiv kg-1
Urinary excretion (Canis familiaris [8]): 61.2 mL/kg
Urinary excretion (Canis familiaris [9]): 10.1 mL/kg
Urinary excretion (Canis familiaris [10]): 40.8 mL/kg
Na+ excretion (Canis familiaris [11]): 0.22 mequiv kg-1
Urinary excretion (Canis familiaris [12]): 75.3 mL/kg
Urinary excretion (Canis familiaris [13]): 50.6 mL/kg
Urinary excretion (Canis familiaris [14]): 102 mL/kg
Urinary excretion (Canis familiaris [15]): 40.5 mL/kg
Ratio [16]: 1

NS(=O)(=O)c1cc(S(=O)(=O)[O-])c(NCc2ccco2)cc1Oc1ccccc1.[Na+]
Saluretic activity (Canis familiaris [17]): 6.49 m equiv 6hr-1 kg-1
Saluretic activity (Canis familiaris [18]): 0.18 m equiv 5hr-1 kg-1
Urinary excretion (Canis familiaris [19]): 50.9 mL/kg
Urinary excretion (Canis familiaris [20]): 78.9 mL/kg
Urinary excretion (Canis familiaris [21]): 111.1 mL/kg
Urinary excretion (Canis familiaris [22]): 41.6 mL/kg
Na+ excretion (Canis familiaris [23]): 2.04 mequiv/kg
Na+ excretion (Canis familiaris [24]): 5.4 mequiv kg-1
Na+ excretion (Canis familiaris [25]): 4.97 mequiv kg-1
Na+ excretion (Canis familiaris [26]): 0.47 mequiv kg-1
Na+ excretion (Canis familiaris [27]): 0.48 mequiv kg-1
Urinary excretion (Canis familiaris [28]): 9.3 mL/kg
Urinary excretion (Canis familiaris [29]): 12.3 mL/kg
Ratio [30]: 5.5
Ratio [31]: 0.95
Volume (Rattus norvegicus [32]): 0.909 mL/min/kg
GFR (Rattus norvegicus [33]): 6.89 mL/min/kg
